Rows were chosen to be rich in hits. Some 9.3% of all compounds tested hit in one or more screens of this group.
PostGolgi yeast – phenotypic screen on post-Golgi transport, primary screen | actives 0.9% (n = 98,000) | inhibition, % at 10 µM | post-Golgi transport phenotypic cell assay;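 further: yeast cells grown in 1536-well plates; yeast grown about 18 h at 30C before absorbance read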
D1 allo mod – D1 CRE-luciferase signal change, two-sided – cell-based, HEK293 D1, dopamine EC30, D1 allosteric modulator project, primary screen. actives 5.9% (n = 58,000). dopamine EC30 potentiation; actives deviate in either direction. B-score at 10 µM;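 active means luminescence count or its row- and column-corrected plate score outside the 99.7% band of the plate's sample wells, on either side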
tolC growth inh – growth inhibitors of E. coli tolC mutant, primary screen, strain BW25113 ΔtolC::kan, 384-well. growth inhibition, % at 10 µM (by protocol). OD615. actives 2.2% (n = 65,000);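 active means growth inhibition at or above a cutoff equal to the mean over every tested compound plus 3 SD, cut at about 60% in these data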;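 further: growth measured after 20 h incubation at 37 °C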
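Test system: E. coli BW25113 ΔtolC::kan bacteria; incubation: 37 °C, 20 h exposure; medium: LB broth supplemented with 50 µg/mL kanamycin; read-out basis: percent growth inhibition; signal: A615 absorbance measurement; compound: 10 µM final, single dose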
Ecoli WT expand – growth inhibitors of wild-type E. coli, primary screen, strain BW25113, expanded library, OD600; growth inhibition, % at 100 µM; OD600 absorbance; actives 0.15% (n = 98,000);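 active means growth inhibition above about 50% at one test dose, limit read from the data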;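 further: growth measured after 20 h incubation at 37 °C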
DAT uptake mod – changed hDAT dopamine uptake under cocaine IC80, either direction, primary screen, cocaine antagonist project, cell-based, LLC-PK1 hDAT, [14C]-dopamine uptake, MLSMR. AID 449768, 2010. B-score at 10 µM. actives 1.3% (n = 110,000). Sodium-dependent dopamine transporter (Homo sapiens), Q01959. LLC-PK1 hDAT cells, [14C]-dopamine uptake with cocaine IC80; actives deviate in either direction;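 active means Z score or B-score, a plate-position-corrected score, falls beyond the plate's 99.7% confidence bounds, in either direction; inactive means both scores lie inside the 99.7% bounds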
PostGolgi ctrl – growth inhibition of yeast control strain, primary screen, counter-screen for post-Golgi transport modulator project | inhibition, % at 10 µM | efflux-deficient yeast background strain, growth absorbance A615, 16 h | actives 5% (n = 98,000)
A number is an active result. Unless noted, no stated cut-off is given here; in the data, active means inhibition above about 30%; inactive means the rest.

For COc1ccc(S(=O)(=O)Cc2ccc(C(=O)N3CCN(c4cccc(C)c4)C(C)C3)o2)cc1 (configuration not stated) the results were PostGolgi yeast inactive, D1 allo mod inactive, tolC growth inh inactive, Ecoli WT expand inactive, DAT uptake mod inactive and PostGolgi ctrl 47.
Screening COc1cc(/C=C(/C#N)c2ccc(C)cc2)ccc1Oc1ccc([N+](=O)[O-])cn1 returned PostGolgi yeast inactive, Ecoli WT expand inactive, DAT uptake mod inactive and PostGolgi ctrl inactive.
O=C(CSc1ccccc1Cl)N1CCC(c2nc3ccccc3s2)CC1 was read as PostGolgi yeast inactive, Ecoli WT expand inactive, DAT uptake mod inactive and PostGolgi ctrl 63.6.
For CC1(C)Cc2c(C#N)c(OCC(=O)c3ccc(Cl)cc3)nc(-c3ccco3)c2CO1 the results were PostGolgi yeast inactive, D1 allo mod inactive, tolC growth inh inactive, Ecoli WT expand inactive, DAT uptake mod -2.4 and PostGolgi ctrl inactive.
Screening COc1cc(OC)c2ccc(=O)oc2c1C(CCN1CCN(c2ccccc2)CC1)c1ccc(N(C)C)cc1 (configuration not stated) returned DAT uptake mod inactive.
Screening CCOc1ccc(-c2n[nH]c(C)c2-c2ccccc2OC)c(O)c1 returned PostGolgi yeast inactive, tolC growth inh inactive, Ecoli WT expand inactive, DAT uptake mod inactive and PostGolgi ctrl inactive.
`CC(=O)c1c(C)[nH]c(C(=O)OCC(=O)Nc2cc(C(F)(F)F)ccc2N2CCOCC2)c1C` gave PostGolgi yeast inactive, D1 allo mod inactive, tolC growth inh inactive, Ecoli WT expand inactive, DAT uptake mod inactive and PostGolgi ctrl inactive.
Screening Cc1csc(-c2cnn(-c3ccccc3)c2NC(=O)c2ccc(C(F)(F)F)cc2)n1 returned PostGolgi yeast inactive, Ecoli WT expand inactive, DAT uptake mod inactive and PostGolgi ctrl 44.4.
CC(Oc1ccc(Cl)cc1Cl)C(=O)NCCCN(C)C (configuration not stated) was read as PostGolgi yeast inactive, tolC growth inh inactive, Ecoli WT expand inactive, DAT uptake mod inactive and PostGolgi ctrl inactive.
`COc1ccc(CCNS(=O)(=O)c2ccc3c(c2)CCN3C(=O)C2CC2)cc1OC` gave PostGolgi yeast inactive, D1 allo mod inactive, tolC growth inh inactive, Ecoli WT expand inactive, DAT uptake mod inactive and PostGolgi ctrl inactive.
`O=C(CN1C(=O)C2CC=CCC2C1=O)Nc1ccc(S(=O)(=O)NC2=NCCCCC2)cc1` (configuration not stated) gave PostGolgi yeast inactive, D1 allo mod inactive, tolC growth inh inactive, Ecoli WT expand inactive, DAT uptake mod -8.1 and PostGolgi ctrl inactive.
Screening O=C(NC(Cc1ccccc1)c1ccc2c(c1)OCCCO2)c1ccccc1F (configuration not stated) returned PostGolgi yeast inactive, Ecoli WT expand inactive, DAT uptake mod 2.6 and PostGolgi ctrl inactive.
O=c1cc(/C=C/c2ccccc2)oc2ccccc12 was read as PostGolgi yeast inactive, Ecoli WT expand inactive, DAT uptake mod inactive and PostGolgi ctrl inactive.
For O=C(O)c1ccccc1OCCOc1ccccc1C(=O)O the results were PostGolgi yeast inactive, D1 allo mod inactive, tolC growth inh inactive, Ecoli WT expand inactive, DAT uptake mod inactive and PostGolgi ctrl 44.
For COc1ccc(C(O)c2nc3ccccc3s2)cc1 (configuration not stated) the results were PostGolgi yeast inactive, D1 allo mod inactive, tolC growth inh inactive, Ecoli WT expand inactive, DAT uptake mod -1.9 and PostGolgi ctrl inactive.
For CCOC(=O)N1CCC(N(C(=O)Nc2ccc(Cl)c(Cl)c2)C(C)CC)CC1 (configuration not stated) the results were PostGolgi yeast inactive, D1 allo mod inactive, tolC growth inh inactive, Ecoli WT expand inactive, DAT uptake mod inactive and PostGolgi ctrl 39.
Screening CCOC(=O)c1c(NC(C)=O)sc2c1C1CCN2CC1 returned DAT uptake mod inactive.
`COc1cc2cc(CN(C(=O)Nc3ccccc3)C3CCCC3)c(=O)[nH]c2cc1OC` gave PostGolgi yeast inactive, D1 allo mod inactive, tolC growth inh inactive, Ecoli WT expand inactive, DAT uptake mod 3.3 and PostGolgi ctrl inactive.
